In data set [1] the test system is KG-1. The experiment in a line: Toxicity in human KG1 cells assessed as effect on cell viability at 5 uM after 24 hrs by ATPLite assay. Type of data set: cell-based. The settings on record: kg-1, 24 h. (In ATP-based viability assays light output follows the ATP content of the culture.)
The species entered for data set [2] is Homo sapiens. The experiment in a line: Inhibition of DNMT in human KG1 cells assessed as luciferase gene driven CMV promoter demethylation by measuring fold increase in luciferase reactivation at 5 uM after 24 hrs by luciferase reporter gene assay relative to control. Type of data set: cell-based. The essentials:
(§1)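 Leukemia KG-1 cells carrying a stable luciferase gene under a partially methylated CMV promoter, treated in 96-well plates for 24 h. Luciferase signal read by luminescence (Britelite); reactivation fold expressed as ratio to non-treated cells. Mean of three experiments with standard error.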
(In general: A reporter such as luciferase makes a cellular process visible.)

Data set [3] deals with T1, DNA (cytosine-5)-methyltransferase 1 (Homo sapiens, UniProt P26358). In words: Inhibition of full length His-tagged human DNMT1 using SAM/[methyl-3H]SAM assessed as reduction of methylation in biotinylated hemimethylated DNA duplex at 32 uM after 1 hr by scintillation counting method relative to control.
T1 sequence (P26358 whole entry): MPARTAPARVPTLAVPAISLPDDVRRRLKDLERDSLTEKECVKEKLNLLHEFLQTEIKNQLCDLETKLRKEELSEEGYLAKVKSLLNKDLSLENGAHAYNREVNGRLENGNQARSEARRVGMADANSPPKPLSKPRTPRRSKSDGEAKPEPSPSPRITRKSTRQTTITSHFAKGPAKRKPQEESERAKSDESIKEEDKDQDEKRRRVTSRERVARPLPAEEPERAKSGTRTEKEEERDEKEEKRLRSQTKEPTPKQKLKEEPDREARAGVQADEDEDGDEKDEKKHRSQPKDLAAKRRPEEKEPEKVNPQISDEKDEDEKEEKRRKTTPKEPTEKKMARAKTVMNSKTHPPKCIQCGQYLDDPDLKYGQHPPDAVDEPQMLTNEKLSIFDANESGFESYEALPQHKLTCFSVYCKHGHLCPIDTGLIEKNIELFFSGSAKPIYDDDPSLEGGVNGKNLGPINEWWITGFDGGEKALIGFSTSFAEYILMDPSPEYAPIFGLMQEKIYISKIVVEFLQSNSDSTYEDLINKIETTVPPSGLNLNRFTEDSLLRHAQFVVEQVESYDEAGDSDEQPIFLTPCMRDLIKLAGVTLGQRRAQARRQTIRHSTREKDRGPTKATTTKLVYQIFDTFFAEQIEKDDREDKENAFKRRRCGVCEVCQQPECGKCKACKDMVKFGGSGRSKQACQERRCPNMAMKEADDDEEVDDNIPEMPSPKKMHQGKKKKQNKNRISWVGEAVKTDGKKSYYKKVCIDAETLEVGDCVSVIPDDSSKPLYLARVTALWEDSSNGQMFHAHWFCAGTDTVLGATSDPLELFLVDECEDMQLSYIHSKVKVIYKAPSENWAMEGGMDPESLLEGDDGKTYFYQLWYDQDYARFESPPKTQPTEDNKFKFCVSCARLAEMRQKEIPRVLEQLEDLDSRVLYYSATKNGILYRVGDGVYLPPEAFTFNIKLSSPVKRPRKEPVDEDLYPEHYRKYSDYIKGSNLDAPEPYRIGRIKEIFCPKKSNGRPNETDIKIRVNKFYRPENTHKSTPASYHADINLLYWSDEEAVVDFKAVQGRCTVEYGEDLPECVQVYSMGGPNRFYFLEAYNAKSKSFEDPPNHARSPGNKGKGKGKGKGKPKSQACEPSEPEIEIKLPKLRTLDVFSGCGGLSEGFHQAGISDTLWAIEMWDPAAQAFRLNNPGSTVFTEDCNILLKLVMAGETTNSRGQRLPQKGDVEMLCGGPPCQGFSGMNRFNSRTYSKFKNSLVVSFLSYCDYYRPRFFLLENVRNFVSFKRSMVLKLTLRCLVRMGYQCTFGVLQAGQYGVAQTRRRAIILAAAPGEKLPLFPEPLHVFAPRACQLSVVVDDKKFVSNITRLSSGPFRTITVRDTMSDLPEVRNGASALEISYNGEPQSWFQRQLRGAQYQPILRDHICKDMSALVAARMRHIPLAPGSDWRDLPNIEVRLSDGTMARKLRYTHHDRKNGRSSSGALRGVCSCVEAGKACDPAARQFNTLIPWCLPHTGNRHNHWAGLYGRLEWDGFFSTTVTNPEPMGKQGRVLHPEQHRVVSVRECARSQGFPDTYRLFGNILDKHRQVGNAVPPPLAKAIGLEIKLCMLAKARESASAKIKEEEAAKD
The species named for data set [4] is Homo sapiens. The experiment in a line: Inhibition of DNMT in human HCT116 cells assessed as demethylation of CDKN2A promoter at 100 nM after 7 days by COBRA analysis relative to control. The class given is cell-based. The essentials: (§2)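 HCT116 colon cancer cells in MEM with HEPES, L-glutamine and 10% FCS, 37 °C, 5% CO2; seeded 1 × 10^5/mL, treated for 3 or 7 days at 100 nM. Bisulfite-converted DNA amplified at the CDKN2A promoter, then digested with BsiEI at 60 °C for 90 min (COBRA); bands quantified on 2% agarose gel. Methylation given as ratio to untreated cells; at least two independent experiments, standard errors.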

For data set [5], the species on record is Homo sapiens. The experiment in a line: Inhibition of DNMT in human HCT116 cells assessed as induction of CDKN2A mRNA expression at 100 nM after 7 days by RT qPCR method relative to control. The class given is cell-based. In a few lines: (§3)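 HCT116 cells seeded 1 × 10^5/mL and exposed to 100 nM for 3 or 7 days. CDKN2A mRNA quantified by RT-qPCR with SYBR chemistry: 95 °C 30 s, then 40 cycles of 95 °C 5 s and 60 °C 30 s, followed by a melt curve. Expressed as fold change relative to untreated cells; at least two independent experiments, standard errors.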
On the technique in general: In qPCR the cycle at which signal appears reflects the starting amount.

The species named for data set [6] is Homo sapiens. In words: Inhibition of DNMT in human KG1 cells assessed as luciferase gene driven CMV promoter demethylation by measuring luciferase reactivation at 0.1 uM after 24 hrs by luciferase reporter gene assay. The class given is cell-based. In a few lines:
as §1

Data set [7] deals with T1, DNA (cytosine-5)-methyltransferase 1. The experiment in a line: Inhibition of full length His-tagged human DNMT1 using SAM/[methyl-3H]SAM assessed as reduction of methylation in biotinylated hemimethylated DNA duplex at 100 uM after 1 hr by scintillation counting method relative to control.
The target in data set [8] is T2, DNA (cytosine-5)-methyltransferase 3A (Homo sapiens, UniProt Q9Y6K1). In words: Inhibition of human DNMT3A catalytic domain using AdoMet assessed as reduction of methylation in 5'-biotin/3' 6-carboxyfluorescein labeled DNA duplex at CpG site at 32 uM after 1 hr by fluorescence assay relative to control.
T2 sequence (Q9Y6K1 whole entry, looked up, the tested form may be a part): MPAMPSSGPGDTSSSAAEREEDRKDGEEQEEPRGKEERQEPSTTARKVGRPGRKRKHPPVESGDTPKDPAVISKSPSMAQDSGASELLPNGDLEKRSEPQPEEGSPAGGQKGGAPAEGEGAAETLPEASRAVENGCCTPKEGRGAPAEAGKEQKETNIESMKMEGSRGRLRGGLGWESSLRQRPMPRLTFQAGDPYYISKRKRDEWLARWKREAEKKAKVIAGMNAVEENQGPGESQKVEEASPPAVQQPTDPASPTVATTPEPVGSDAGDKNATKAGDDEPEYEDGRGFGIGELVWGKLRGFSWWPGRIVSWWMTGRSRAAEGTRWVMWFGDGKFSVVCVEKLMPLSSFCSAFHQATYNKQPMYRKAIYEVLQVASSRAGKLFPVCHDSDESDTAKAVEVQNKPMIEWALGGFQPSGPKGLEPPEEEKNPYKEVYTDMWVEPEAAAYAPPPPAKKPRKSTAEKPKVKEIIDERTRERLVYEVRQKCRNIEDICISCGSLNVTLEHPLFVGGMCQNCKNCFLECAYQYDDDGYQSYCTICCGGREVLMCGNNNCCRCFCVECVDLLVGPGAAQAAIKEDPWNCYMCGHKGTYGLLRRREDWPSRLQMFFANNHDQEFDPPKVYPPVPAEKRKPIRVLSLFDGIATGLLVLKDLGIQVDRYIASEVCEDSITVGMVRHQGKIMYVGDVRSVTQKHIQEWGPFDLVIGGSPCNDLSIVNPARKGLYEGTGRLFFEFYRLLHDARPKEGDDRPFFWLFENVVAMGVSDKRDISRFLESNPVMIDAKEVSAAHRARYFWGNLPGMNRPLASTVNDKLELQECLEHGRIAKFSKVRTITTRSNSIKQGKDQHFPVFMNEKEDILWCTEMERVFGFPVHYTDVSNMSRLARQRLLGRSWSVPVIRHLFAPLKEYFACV
For data set [9], the species on record is Homo sapiens. The experiment in a line: Inhibition of DNMT in human KG1 cells assessed as increase in DNA accessibility by opening the chromatin at 5 uM after 24 hrs by NOMe-Seq method relative to control. Also on record: scale not given: the % may be the effect or the level left. The class given is cell-based. In a few lines: (§4)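 CMV-luc KG-1 acute myeloid leukemia cells in RPMI-1640 with 10% FCS, seeded 2 × 10^5/mL and treated for 24 h at 1 or 5 μM. NOMe-Seq: bisulfite conversion, CMV promoter PCR (40 cycles), cloning and sequencing. CpG methylation and GpC accessibility expressed as ratio of percentage methylated cytosines in treated versus untreated sample.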

In data set [10] the target is T2, DNA (cytosine-5)-methyltransferase 3A. In words: Inhibition of human DNMT3A catalytic domain using AdoMet assessed as reduction of methylation in 5'-biotin/3' 6-carboxyfluorescein labeled DNA duplex at CpG site after 1 hr by fluorescence assay. In a few lines:
(§5)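 Human full-length DNMT1 and catalytic DNMT3A tested for methylation of a DNA duplex; the paper gives assay details elsewhere. EC50 from a sigmoid dose-response fit with variable Hill slope; reported as median with SE from at least two independent experiments for DNMT1 and three for DNMT3A; DNMT3A curves run in technical duplicates.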

For data set [11], the species on record is Homo sapiens. The experiment in a line: Inhibition of DNMT in human HCT116 cells assessed as induction of CDKN2A mRNA expression at 100 nM after 3 days by RT qPCR method. Type of data set: cell-based. The essentials: as §3
The target in data set [12] is T1, DNA (cytosine-5)-methyltransferase 1. The experiment in a line: Inhibition of full length His-tagged human DNMT1 using SAM/[methyl-3H]SAM assessed as reduction of methylation in biotinylated hemimethylated DNA duplex after 1 hr by scintillation counting method. In a few lines: as §5
The species named for data set [13] is Homo sapiens. In words: Inhibition of DNMT in human KG1 cells assessed as nucleosome occupancy at CMV promoter by measuring increase in luciferase signal at 5 uM after 24 hrs by NOMe-Seq method relative to control. The class given is cell-based.
The target of data set [14] is T2, DNA (cytosine-5)-methyltransferase 3A. The experiment in a line: Inhibition of human DNMT3A catalytic domain using AdoMet assessed as reduction of methylation in 5'-biotin/3' 6-carboxyfluorescein labeled DNA duplex at CpG site at 10 uM after 1 hr by fluorescence assay relative to control.
Data set [15] is filed under the species Homo sapiens. In words: Inhibition of DNMT in human KG1 cells assessed as CpG site demethylation at CMV promoter at 5 uM after 24 hrs by NOMe-Seq method relative to control. Type of data set: cell-based. The essentials: as §4
For data set [16], the species on record is Homo sapiens. The experiment in a line: Inhibition of DNMT in human KG1 cells assessed as luciferase gene driven CMV promoter demethylation by measuring fold increase in luciferase reactivation at 1 uM after 24 hrs by luciferase reporter gene assay relative to control. Type of data set: cell-based. The essentials:
as §1

The species entered for data set [17] is Homo sapiens. In words: Inhibition of DNMT in human HCT116 cells assessed as demethylation of CDKN2A promoter at 100 nM after 3 days by COBRA analysis relative to control. Type of data set: cell-based. The essentials: as §2
The species named for data set [18] is Homo sapiens. The experiment in a line: Inhibition of DNMT in human KG1 cells assessed as increase in DNA accessibility by opening the chromatin at 1 uM after 24 hrs by NOMe-Seq method relative to control. Also noted: scale not given: the % may be the effect or the level left. Type of data set: cell-based. In a few lines: as §4
The species named for data set [19] is Homo sapiens. The experiment in a line: Inhibition of DNMT in human KG1 cells assessed as CpG site demethylation at CMV promoter at 1 uM after 24 hrs by NOMe-Seq method relative to control. The class given is cell-based. The essentials:
as §4

Data set [20] in a line: Binding affinity to 265 bp pBS DNA at 0.01 to 10 uM after 15 mins using 3'-end labeled using alpha-[32P]-dATP by DNase I footprinting assay.
Data set [21] is described as follows: Binding affinity to 117 bp pBS DNA at 0.01 to 10 uM after 15 mins using 3'-end labeled using alpha-[32P]-dATP by DNase I footprinting assay.
Data set [22] in a line: Binding affinity to 5'-TATATACGTACTGTGTTTTCACAGTACGTATATA-3' CpG site hairpin duplex DNA (unknown origin) assessed as change in melting temperature at 10 uM.
Data set [23] can be described thus: Binding affinity to 5'-TATATACGTACGGTGTTTTCACCGTACGTATATA-3' CpG site hairpin duplex DNA (unknown origin) assessed as change in melting temperature at 10 uM.
Data set [24] is described as follows: Solubility of the compound in RPMI-1640 medium. Type of data set: physicochemical.

These results are taken from ChEMBL document CHEMBL4014314, “Rational Design of Bisubstrate-Type Analogues as Inhibitors of DNA Methyltransferases in Cancer Cells” (J Med Chem, 2017).

Calls of active or inactive are those of the source. The rule behind the calls is not given here.

For orientation: inhibition means the change of the read-out against control, counted positive when it falls. As usually defined, the EC50 is the concentration needed to bring the measured effect to its halfway point. Consider `c1ccc(-c2ccc(CNc3ncnc4cc(OCC5CCN(CCNc6ccnc7ccccc67)CC5)ccc34)cc2)cc1`, for which the Activity entry in data set [1] is “Non-Toxic”; in data set [9] it was 87%. Moreover, the fold change (FC) in data set [2] came out at 4; in data set [5], 13; in data set [13], 4.2; in data set [16], 4. Moreover, the inhibition is 24% in data set [3]; 71% in data set [4]; 69% in data set [7]; 83% in data set [8]; 86% in [14]; 52% in data set [15]. In addition, the inhibition in [17] came to 20%. Besides, in data set [6], the inhibition result was “Active”. Further, the EC50 is 1.1 µM in data set [10] and 100 µM in [12]. The outcome in data set [11] was inactive.

`Nc1ncn([C@H]2C[C@H](O)[C@@H](CO)O2)c(=O)n1`: the inhibition turned out to be 80% in [4], 50% in data set [19] and 60% in [17]. In [18], the Activity is 120%.

Consider `c1ccc(CCCNc2ncnc3cc(OCC4CCN(CCNc5ccnc6ccccc56)CC4)ccc23)cc1`, for which the Activity result in data set [1] is “Non-Toxic”; in [9], 77%. Besides, the fold change (FC) in data set [2] came out at 4; in [13] it was 4.7; in data set [16], 4. The inhibition in data set [3] came to 25%; in data set [4] it was 42%; in data set [7], 91%; in data set [8], 98%; in data set [14] it was 81%; in [15], 33%. For the same molecule, the inhibition in [17] was determined as 32%. Moreover, the outcome in [20], in data set [21], in data set [22] and in data set [23] was inactive. Moreover, the EC50 in data set [10] stood at 4.4 µM; in data set [12], 46 µM.

Consider `c1ccc2c(NCCNc3ncnc4cc(OCC5CCN(CCNc6ccnc7ccccc67)CC5)ccc34)cccc2c1`, for which the fold change (FC) in data set [2] and in [16] was 4 throughout. Moreover, the inhibition came to 86% in data set [3], 94% in [7], 90% in data set [8] and 91% in data set [14]. For the same molecule, the solubility result in data set [24] is on record as “Soluble”. Moreover, the half-maximal effective concentration (EC50) in data set [10] came out at 0.3 µM; in [12], 20 µM.
